# In the library only some 2.5% were active in any assay of this set; here they are far more common.
# SIAE primary – human SIAE inhibition, primary screen; Q9HAT2; SIAE FP-Rh probe binding, fluorescence polarization; inhibition, % at 9.66 µM; hit rate 0.69% among 370,000; AID 1053197;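 active means inhibition above a cutoff: mean of compounds within the control limits plus 3 SD of those, cut at about 17% in these data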;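 further: 0% = plate median of compound wells and 100% = probe without SIAE protein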
# Target sequence (Q9HAT2 whole entry, looked up): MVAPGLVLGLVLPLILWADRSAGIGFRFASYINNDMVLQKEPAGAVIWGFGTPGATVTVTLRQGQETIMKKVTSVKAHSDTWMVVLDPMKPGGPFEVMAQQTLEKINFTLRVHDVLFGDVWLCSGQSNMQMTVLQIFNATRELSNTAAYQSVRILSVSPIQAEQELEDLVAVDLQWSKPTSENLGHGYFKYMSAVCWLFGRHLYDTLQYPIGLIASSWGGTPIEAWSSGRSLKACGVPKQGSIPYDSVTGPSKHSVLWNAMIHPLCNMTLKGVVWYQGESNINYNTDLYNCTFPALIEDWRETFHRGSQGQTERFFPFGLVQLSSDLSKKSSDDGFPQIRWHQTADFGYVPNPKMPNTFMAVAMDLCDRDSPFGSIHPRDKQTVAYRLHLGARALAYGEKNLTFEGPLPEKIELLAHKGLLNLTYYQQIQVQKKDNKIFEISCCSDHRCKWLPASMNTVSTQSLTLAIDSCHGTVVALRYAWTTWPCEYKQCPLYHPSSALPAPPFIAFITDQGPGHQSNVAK
# rCAG binder – molecules binding r(CAG) RNA repeats; AID 651821; r(CAG) RNA repeat, TO-PRO-1 dye displacement fluorescence; inhibition, % at 3 µM; hit rate 1.3% among 370,000;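 active means inhibition above the plate cutoff, the mean of all test compounds on that plate plus 3 SD, cut at about 35% in these data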;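 further: 0% = DMSO alone and 100% = 100 µM mitoxantrone as full dye displacement; higher means more dye released from RNA so lower well fluorescence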
# TCR-CD3 inh – inhibitors of human TCR-CD3 interaction | TAMRA-labeled TCR probe fluorescence, biochemical | inhibition, % at 9.4 µM | hit rate 0.37% among 360,000;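 further: recombinant mutant TCR 2C K166C tagged with TAMRA read by polarization; 0% = receptor in buffer alone and 100% = receptor with positive control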
# HTRA1 inh – inhibitors of human serine peptidase HTRA1; Q92743; recombinant HTRA1, FP-rhodamine activity-based probe, fluorescence polarization; inhibition, % at 5.96 µM; hit rate 0.5% among 340,000; in the data active means inhibition above about 36%;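 further: 0% = enzyme with DMSO and 100% = wells lacking enzyme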
# mABHD4 FP – inhibits mouse alpha/beta hydrolase domain 4; Q8VD66; purified mABHD4, FP-Rh probe fluorescence polarization; inhibition, % at 8.92 µM; hit rate 0.54% among 370,000;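 active means inhibition exceeding the mean over every tested compound plus 3 SD, cut at about 30% in these data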;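 further: 0% = plate median of compound wells and 100% = S159A mutant with DMSO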
#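 System: mouse ABHD4 enzyme, wild type / Medium: HEPES pH 7.0, NaCl, Pluronic buffer / Reagent: FP-Rh activity-based fluorescent probe / Control set: S159A mutant high control, sample median low control / Detection: fluorescence polarization with parallel and perpendicular emission, 525/598 nm / Schedule: 45 min + 60 min at 25 °C / Compound dosing: 8.92 µM, single dose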
# BSA TAMRA ctr – interferes with TAMRA-BSA probe, flagging TCR-CD3 hits; TAMRA-labeled BSA probe fluorescence counterscreen; inhibition, % at 9.4 µM; hit rate 10% among 1,200; shares compounds with TCR-CD3 inh; in the data active means inhibition above about 23%;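 further: 0% = buffer low control and 100% = reference high control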
# TCR-CD3 conf – confirmation of human TCR-CD3 interaction inhibitors. TAMRA-labeled TCR probe fluorescence binding assay. hit rate 48% among 1,200. AID 652036. inhibition, % at 9.4 µM. shares compounds with TCR-CD3 inh
# rCAG binder conf – r(CAG) RNA repeat binding, confirmation | shares compounds with rCAG binder | TO-PRO-1 dye displacement fluorescence | inhibition, % at 3 µM | hit rate 70% among 4,300;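 active means inhibition above a per-plate cutoff, the mean inhibition of sample wells plus 3 SD, cut at about 35% in these data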;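 further: loss of TO-PRO-1 fluorescence as compound displaces dye from 1x1 AA loop RNA; 0% = DMSO only wells and 100% = 100 µM mitoxantrone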
# dCAG dye counter – disrupts DNA CAG TO-PRO-1 complex, flagging rCAG hits; d(CAG) DNA oligo TO-PRO-1 dye displacement, fluorescence; AID 652068; shares compounds with rCAG binder; inhibition, % at 3 µM; hit rate 94% among 4,300;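 active means inhibition above its plate's cutoff, the mean test-well inhibition plus 3 SD, cut at about 4.8% in these data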;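 further: 0% = DNA dye mix with DMSO and 100% = 100 µM mitoxantrone; hits displace the dye from DNA and so lower well fluorescence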
# ABHD4 confirm – confirmation of mouse ABHD4 inhibitors. AID 720658. shares compounds with mABHD4 FP. purified mABHD4, FP-Rh probe fluorescence polarization. inhibition, % at 8.92 µM. hit rate 55% among 1,800;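 active means mean inhibition across replicates above the hit cutoff set in the primary screen, cut at about 30% in these data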;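 further: 0% = wild-type ABHD4 with DMSO and 100% = catalytically dead S159A mutant with DMSO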
# SIAE confirm – human SIAE inhibition, confirmation; shares compounds with SIAE primary; SIAE FP-Rh activity-based probe, fluorescence polarization; inhibition, % at 9.66 µM; AID 1117263; hit rate 13% among 2,300;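 active means mean inhibition of the replicates above the hit cutoff set in the primary screen, cut at about 17% in these data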;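 further: 0% = SIAE with DMSO and probe and 100% = probe without SIAE; inhibitors lower polarization as more probe stays unbound to SIAE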
# An asterisk follows results filed as active; nt = no result given. Unless noted, no stated cut-off is given here; in the data, active means inhibition above about 19%; inactive means the rest.
SMILES,SIAE primary,rCAG binder,TCR-CD3 inh,HTRA1 inh,mABHD4 FP,BSA TAMRA ctr,TCR-CD3 conf,ABHD4 confirm,others
O=C(N/N=C/c1cc(Br)cc(Br)c1O)c1cccc(N2CCCC2=O)c1,41*,11,37*,18,12,-14,48*,nt,SIAE confirm=20*
Cc1ccc(C(=O)Nc2ccc(C(=O)N/N=C/c3c[nH]c4ccccc34)cc2)cc1,-21,12,-5,-11,0,nt,nt,nt,
CCCCCCCC1CC(CSc2ncn[nH]2)OC1=O (stereo unspecified),1,-3,3,-1,-5,nt,nt,nt,
Cc1ccccc1N1C(=O)C2C3CC(=O)C(c4ccccc43)C2C1=O (stereo unspecified),1,-5,1,6,4,nt,nt,nt,
Oc1[nH]c2ccccc2c1N=Nc1ccccc1Cl,1,6,1,-3,-3,nt,nt,nt,
COC(=O)C1C(O)=C(C=Nc2ccc(N)cc2)C(=O)CC1(C)C (stereo unspecified),16,3,26*,27,38*,-5,1,5,
O=C1NC(=S)NC1=Cc1ccco1,-5,17,24*,14,33*,4,21*,6,
O=C(COC(=O)c1ccc2c(c1)OCCO2)NCCC1=CCCCC1,4,-7,6,-6,-1,nt,nt,nt,
O=C(CCCN1C(=O)/C(=C\c2cccs2)SC1=S)Nc1ccccc1O,-5,6,11,-8,-5,nt,nt,nt,
C/C(=N/Nc1ccc(C(=O)O)cc1)c1ccc2c(c1)Nc1ccccc1S2,17*,45*,7,23,56*,nt,nt,81*,rCAG binder conf=81*;dCAG dye counter=41*;SIAE confirm=28*
O=C(O)c1ccccc1/C=N/NC(=O)c1cc(-c2ccco2)nc2ccccc12,11,35*,20*,20,11,-8,25*,nt,rCAG binder conf=45*;dCAG dye counter=21*
COc1cccc(CNS(=O)(=O)c2c(C)nc3sccn3c2=O)c1,0,2,5,4,65*,nt,nt,-3,
Oc1c(Br)cc(Br)cc1/C=N/n1c(-c2ccccc2)n[nH]c1=S,5,6,12,5,17,nt,nt,nt,
C/C(=N\NC(=O)c1ccccc1O)C1C(=O)c2ccccc2C1=O,9,72*,33*,30,46*,-17,42*,64*,rCAG binder conf=64*;dCAG dye counter=18*
COc1cc(C(=O)Nc2scc(-c3ccc(Br)cc3)c2C(=O)O)cc(OC)c1OC,23*,39*,-1,-1,-37,nt,nt,nt,rCAG binder conf=86*;dCAG dye counter=53*;SIAE confirm=31*
Oc1cccc(CN2CCOCC2)c1O,3,41*,27*,27,42*,0,10,6,rCAG binder conf=3;dCAG dye counter=0
COc1cc(C=NNC(=O)Cn2nc(C)cc2C)ccc1OC(=O)C1CC1,20*,-2,30*,25,20,1,4,nt,SIAE confirm=0
Cc1ncc([N+](=O)[O-])n1CC(=O)Nc1ccccc1F,-3,-2,-2,4,5,nt,nt,nt,
CC1(C)CC(=O)C(C=Nc2ccc(N)cc2)=C(O)C1,11,3,23*,26,35*,0,-1,-7,
Cc1cccnc1NC(=O)c1ccc(S(=O)(=O)N2CC(C)OC(C)C2)cc1 (stereo unspecified),-3,-3,0,0,-1,nt,nt,nt,
NC(=O)CC(NC(=O)Cc1ccc(Cl)cc1)c1ccc(NC2CCCC2)c([N+](=O)[O-])c1 (stereo unspecified),-5,4,1,-3,-5,nt,nt,nt,
COc1ccc(CN2C[C@]3(C=C4CCCCC4n4c(=O)n(-c5ccccc5)c(=O)n43)N(C(=O)OCc3ccccc3)C2=NC(=O)c2ccccc2)c(OC)c1 (stereo partly specified),0,12,nt,nt,-1,nt,nt,nt,

# Bioassay records: PubChem BioAssay, The Scripps Research Institute Molecular Screening Center
